Published values from different studies.
Compare with care: the assays were run in different laboratories.
Target: Serine/threonine-protein kinase Nek7 (NEK7, Homo sapiens, UniProt Q8TDX7)

c1cncc(-c2cccc(Nc3nccc(NC4CCCCC4)n3)c2)c1
remaining binding (binding, competition with immobilised ligand; 10 µM): 79%

O=C(Nc1cccnn1)N1CCC(=Cc2cccc(Oc3ccc(C(F)(F)F)cn3)c2)CC1
remaining binding (cell-free assay, competition with immobilised ligand; 1 µM): 100%

CC1CCCN1c1nccc(-c2cnn3ncccc23)n1 (centres unmarked)
remaining binding (binding; 1 µM): 100%

O=C(c1ccc(Nc2ncc(Cl)c(-c3cc4ccccc4s3)n2)cc1)N1CCC(N2CCCC2)CC1
remaining binding (binding, competition with immobilised ligand; 1 µM): 4.5%

COc1ccc2c(c1)O[C@@H](c1ccc(OC)c(OC)c1)C[C@H]2NC(=O)C1(c2ccc3c(c2)OC(F)(F)O3)CC1
remaining binding (cell-free assay, competition with immobilised ligand; 1 µM): 100%

COc1cnc(Nc2cccc(S(N)(=O)=O)c2)nc1N1CCN(c2ccccc2)C(=O)C1
remaining binding (binding, competition with immobilised ligand; 1 µM): 91%

F[C@@H]1CCN(c2nccc(-c3cnn4ncccc34)n2)C1
remaining binding (binding; 1 µM): 100%

C[C@@H](c1ccc(-n2cnc3c(N)ncnc32)cc1)N1CCc2nn(C)c(Cc3ccccc3)c2C1=O
remaining binding (binding, competition with immobilised ligand; 0.1 µM): 94%

O=C(N1CCS(=O)(=O)CC1)N1C[C@H](c2ccc(OC(F)(F)F)cc2)C[C@H](c2nc(C3CC3)no2)C1
remaining binding (cell-free assay, competition with immobilised ligand; 1 µM): 100%

CN(c1nccc(-c2cnn3ncccc23)n1)C1CC1
remaining binding (binding; 1 µM): 100%

CC(C)CC(=O)N1CCc2nc(-c3ccc(Br)cc3)nc(N(C)Cc3ccccc3)c2C1
remaining binding (cell-free assay, competition with immobilised ligand; 0.1 µM): 100%

O=C(NCC1CCOCC1)c1n[nH]cc1NC(=O)c1c(F)cccc1F
remaining binding (binding, competition with immobilised ligand; 1 µM): 93%

O=C(c1ccc(Nc2nccc(-c3cc4ccccc4s3)n2)cc1)N1CCC(N2CCCC2)CC1
remaining binding (binding, competition with immobilised ligand; 1 µM): 79%

CC(=O)Nc1c(C(C)=O)c(=O)n(C)c2nc(-c3ccc(Cl)cc3Cl)c(-c3ccc(Cl)cc3)cc12
remaining binding (cell-free assay, competition with immobilised ligand; 1 µM): 100%

CN(CCCC(F)(F)F)c1nccc(-c2cnn3ncccc23)n1
remaining binding (binding; 1 µM): 100%

CCC(=O)N[C@H]1CC[C@@H](C(=O)N(C)c2ccc(-c3nc4ccccc4o3)cc2)C1
remaining binding (cell-free assay, competition with immobilised ligand; 1 µM): 98%

Nc1ncc2c(n1)-c1c([nH]c3ccc(C#CC4CC4)cc13)CCCC2
remaining binding (binding, competition with immobilised ligand; 1 µM): 88%

C[C@H]1CCN(c2nccc(-c3cnn4ncccc34)n2)C1
remaining binding (binding; 1 µM): 100%

COc1cc(-c2cn(C3CCc4ccccc4N(CC(F)(F)F)C3=O)nn2)ccc1-n1ccc(C)n1 (centres unmarked)
remaining binding (cell-free assay, competition with immobilised ligand; 1 µM): 100%

N[C@@H]1CCN(c2nccc(-c3cnn4ncccc34)n2)C1
remaining binding (binding; 1 µM): 100%

O=C(NCCCN1CCOCC1)c1ccc(Nc2ncc(Cl)c(-c3ccc(Cl)s3)n2)cc1
remaining binding (binding, competition with immobilised ligand; 1 µM): 1.2%

CN(C)c1ncc(F)c(-c2cnn3ncccc23)n1
remaining binding (binding; 1 µM): 95%

CNC(=O)[C@@H]1CC[C@@H](n2c(-c3ccc4cnccc4c3)nc3ccc(C(=O)NCc4cccc(C(N)=O)c4)cc32)C1
remaining binding (binding, competition with immobilised ligand; 1 µM): 92%
